Test results as given in ChEMBL document CHEMBL3734704, “Synthesis and Biological Evaluation of Novel Bouchardatine Derivatives as Potential Adipogenesis/Lipogenesis Inhibitors for Antiobesity Treatment” (J Med Chem, 2015).
Activity calls are given as the source filed them. The rule behind the calls is not given here.

Assays:
[1] = Decrease in triglyceride level in mouse 3T3L1 preadipocytes compound treated for 6 days measured on day 6 by oil red O staining based microscopic analysis; format: functional, cell-based
How it was run: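 3T3-L1 preadipocytes, 2 days post-confluent, treated at 0.01-10.0 µM for 6 days of differentiation, with compound added Day 0 and renewed Day 3. On Day 6, TG measured by TG assay (per protein) and confirmed by Oil Red O staining; n = 3.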

[2] = Downregulation of PPAR-gamma level in mouse 3T3L1 cells at 0.3 to 3 uM after 3 days by western blot analysis; format: functional, cell-based; conditions: 3T3-L1
How it was run: (§1)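 3T3-L1 preadipocytes incubated in adipogenic cocktail with or without compound (0.3, 1.0, 3.0 µM) for the stated periods. Protein levels measured by Western blot (RIPA lysis, PVDF, BSA block, primary 16 h at 4 °C, HRP secondary), normalized to GAPDH/Tubulin and expressed relative to controls; n = 3.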

3T3-L1 [3] = test: Induction of apoptosis in mouse 3T3L1 cells assessed as early apoptotic cells at 3 uM after 24 hrs by annexin-V-FITC and PI staining based flow cytometry (reference value: 0.56%); format: functional
[4] = target: T1, Serine/threonine-protein kinase STK11 (Mus musculus) (UniProt Q9WTK7); test: Activation of LKB1-mediated ACC in mouse 3T3L1 cells assessed as increase in phophorylated ACC level at 3 uM by western blot analysis; format: cell-based; conditions: 3T3-L1, TDE = time-dependent effect
T1 sequence (whole entry): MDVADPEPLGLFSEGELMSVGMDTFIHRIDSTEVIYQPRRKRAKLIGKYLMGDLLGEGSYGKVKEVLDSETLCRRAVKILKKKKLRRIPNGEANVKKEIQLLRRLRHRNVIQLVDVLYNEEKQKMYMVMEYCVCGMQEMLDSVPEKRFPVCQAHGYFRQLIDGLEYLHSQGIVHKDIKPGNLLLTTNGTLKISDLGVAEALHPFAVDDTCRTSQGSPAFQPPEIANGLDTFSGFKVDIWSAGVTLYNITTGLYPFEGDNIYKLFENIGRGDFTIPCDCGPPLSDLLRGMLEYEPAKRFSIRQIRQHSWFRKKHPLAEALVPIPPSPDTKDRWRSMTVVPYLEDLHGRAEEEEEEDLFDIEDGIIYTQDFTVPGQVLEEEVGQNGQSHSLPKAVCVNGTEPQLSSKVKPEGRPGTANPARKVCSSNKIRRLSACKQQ
How it was run: (§2)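 3T3-L1 preadipocytes held in adipogenic cocktail with or without compound at 3 µM, time course (10 min, 2 h, 24 h) during differentiation. Lysis in RIPA with protease/phosphatase inhibitors, SDS-PAGE, PVDF, BSA block, primary antibody 16 h at 4 °C, HRP secondary. Bands normalized to GAPDH, with the 10 min DMSO group set as 100%; n = 3.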

HepG2 = test: Decrease in cholesterol level in human HepG2 cells at 1 uM after 24 hrs by […] assay in presence of 0.5 mM oleic acid sodium; format: functional
How it was run: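 HepG-2 cells seeded, then after 24 h exposed to 0.5 mM oleic acid sodium plus compound (1 µM; dose series up to 10 µM) for 24 h, DMSO vehicle. Cells lysed in 0.2% Triton X-100 for 1 h, sonicated, centrifuged. Triglyceride measured by GPO-POD kit and cholesterol by kit, both normalized to BCA protein; n = 3.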

3T3-L1 [5] = test: Induction of apoptosis in mouse 3T3L1 cells assessed as late apoptotic cells at 0.3 uM after 24 hrs by annexin-V-FITC and PI staining based flow cytometry (reference value: 0.03%); format: functional
[6] = Cell cycle arrest in mouse 3T3L1 cells assessed as number of cells at G0/G1 phase at 1 uM after 24 hrs by flow cytometry (reference value: 37.6%); format: functional, cell-based; conditions: 3T3-L1
[7] = target: T1, Serine/threonine-protein kinase STK11 (Mus musculus); test: Activation of LKB1-mediated ACC in mouse 3T3L1 cells assessed as increase in phophorylated ACC level at 3 uM after 3 days by western blot analysis; format: cell-based; conditions: 3T3-L1
3T3-L1 [8] = test: Induction of apoptosis in mouse 3T3L1 cells assessed as viable cells at 3 uM after 24 hrs by annexin-V-FITC and PI staining based flow cytometry (reference value: 98.95%); format: functional; conditions: 3T3-L1, 24 h, read-out: Activity
[9] = target: T1, Serine/threonine-protein kinase STK11 (Mus musculus); test: Activation of LKB1-mediated AMPK in mouse 3T3L1 cells assessed as increase in phophorylated AMPK alpha at Thr 172 residue level at 3 uM by western blot analysis; format: cell-based; conditions: 3T3-L1, TDE = time-dependent effect; how it was run: as §2
[10] = Cell cycle arrest in mouse 3T3L1 cells assessed as number of cells at S phase at 1 uM after 24 hrs by flow cytometry (reference value: 18.1%); format: functional, cell-based; conditions: 3T3-L1
[11] = Downregulation of C/EBP beta mRNA level in mouse 3T3L1 cells at 0.3 to 3 uM after 24 hrs by RT-PCR analysis; format: functional, cell-based; conditions: 3T3-L1
How it was run: (§3)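 3T3-L1 preadipocytes in adipogenic cocktail with compound (0.3-3.0 µM; 3 µM for the 2 h and 24 h time course). Total RNA extracted, cDNA made from 1 µg RNA with oligo primer, then PCR: 95 °C 10 min, 35 cycles of 95 °C 30 s, annealing 45 s, 72 °C 1 min, final 72 °C 10 min. Normalized to actin; n = 3.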

HeLa = test: Drug uptake in human HeLa cells measured from 5 mins to 1 hr by fluorescence analysis; format: ADME, cell-based
[12] = Downregulation of C/EBP alpha mRNA level in mouse 3T3L1 cells at 3 uM after 24 hrs by RT-PCR analysis; format: functional, cell-based; conditions: 3T3-L1; how it was run: as §3
[13] = Upregulation of LKB1 expression in mouse 3T3L1 cells at 3 uM after 10 mins by western blot analysis; format: functional, cell-based; conditions: 3T3-L1
How it was run: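 During 3T3-L1 differentiation with adipogenic cocktail, cells were treated with 3 µM compound for 10 min, 2 h or 24 h. Lysates in RIPA with protease/phosphatase inhibitors were run on SDS-PAGE and Western blotted. Proteins were normalized to GAPDH and expressed relative to the 10 min DMSO group, which was set at 100%; n = 3 independent experiments.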

[14] = Downregulation of C/EBP beta mRNA level in mouse 3T3L1 cells at 3 uM after 2 and 24 hrs by RT-PCR analysis; format: functional, cell-based; conditions: 3T3-L1; how it was run: as §3
[15] = Downregulation of C/EBP alpha level in mouse 3T3L1 cells at 0.3 to 3 uM after 3 days by western blot analysis; format: functional, cell-based; conditions: 3T3-L1; how it was run: as §1
[16] = Cell cycle arrest in mouse 3T3L1 cells assessed as number of cells at G2/M phase at 3 uM after 24 hrs by flow cytometry (reference value: 37.2%); format: functional, cell-based; conditions: 3T3-L1
[17] = Downregulation of CaMKKalpha expression in mouse 3T3L1 cells by western blot analysis; format: functional, cell-based; conditions: 3T3-L1

EC50 ([1]; 3t3-l1): 17 nM | Activity [4]: tde | Activity [7]: Active | Activity [9]: tde | Drug uptake (HeLa): Active
SMILES: O=Cc1c(-c2nc(NCCN3CCCC3)c3ccccc3n2)[nH]c2ccccc12
inhibition ([1]; 3T3-L1): Dose-dependent effect | inhibition [2]: Active | Activity (3T3-L1 [3]): 0.39% | inhibition (INH) (HepG2): <10% | Activity (3T3-L1 [5]): 0.47% | Activity [6]: 42.9% | viability at 3 µM (3T3-L1 [8]): 97.7% | Activity [10]: 5.2% | inhibition [11]: Active | inhibition [12]: Active | Activity [13]: Active | inhibition [14]: Active | inhibition [15]: Active | Activity [16]: 57.9% | inhibition [17]: Active
